Data set [1] is filed under the species Homo sapiens. Briefly: Selectivity ratio of inhibition of recombinant human CYP3A4 to IC50 for inhibition of recombinant human soluble epoxide hydrolase using 7-BFC as substrate.
For data set [2], the species on record is Homo sapiens. The data set is described as follows: Selectivity ratio of inhibition of recombinant human CYP2C9 to IC50 for inhibition of recombinant human soluble epoxide hydrolase.
The species entered for data set [3] is Homo sapiens. Briefly: Selectivity ratio of inhibition of recombinant human CYP3A4 to IC50 for inhibition of recombinant human soluble epoxide hydrolase using DBF as substrate.
The species named for data set [4] is Homo sapiens. Briefly: Selectivity ratio of inhibition of recombinant human CYP1A2 to IC50 for inhibition of recombinant human soluble epoxide hydrolase.
Data set [5] is described as follows: Apparent permeability across basolateral to apical side in human Caco-2 cells at 10 uM measured after 2 hrs by LC-MS/MS analysis. The following applies: caco-2, 2 h. In general terms: Caco-2 cells form a polarised layer with tight junctions and transporters.
Data set [6] in a line: Selectivity ratio of inhibition of recombinant human CYP1A2 to IC50 for inhibition of recombinant mouse soluble epoxide hydrolase.
Data set [7] in a line: Selectivity ratio of inhibition of recombinant human CYP2C19 to IC50 for inhibition of recombinant mouse soluble epoxide hydrolase.
The subject of data set [8] is Mus musculus. The data set is described as follows: Protection against cerulein-induced acute pancreatitis in C57BL/6J mouse assessed as reduction in ATF3 mRNA level at 3 mg/kg administered 24 hrs post-cerulein addition and measured after 24 hrs by Trisure-reagent based RT-PCR analysis. It counts as functional, organism-based. Put shortly: (§1)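 Post-induction (treatment) protocol in C57BL/6J mice. Acute pancreatitis is induced by several cerulein administrations, followed by ip sEH inhibitor at 3 or 30 mg/kg. Pancreatic mRNA of TNF-α, IL-1β, MCP-1 and ATF3 is quantified against control and cerulein-only groups. Mean ± SEM, n = 5 per group.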

Data set [9] in a line: Half life in CD-1 mouse at 1 mg/kg, iv measured up to 24 hrs by LC-MS analysis. The format is ADME, organism-based. The following applies: in vivo. Put shortly: (§2)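 Single dose, 1 mg/kg, given to mice intravenously or intraperitoneally. Parameters are taken from the plasma concentration–time profile: T1/2, Tmax, Cmax, C0 (iv only), AUClast, AUCINF_obs, Vz and Cl. Bioavailability is derived from ip versus iv exposure.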

Data set [10] is described as follows: Cmax in CD-1 mouse at 1 mg/kg, iv measured up to 24 hrs by LC-MS analysis. It counts as ADME, organism-based. Set-up: route intravenous, dose 1 mg/kg, time <=24. The following applies: in vivo. Put shortly:
as §2

The test system of data set [11] is Mus musculus. Briefly: Protection against cerulein-induced acute pancreatitis in C57BL/6J mouse assessed as reduction in inflammation at 30 mg/kg administered twice per day for 5 days followed by cerulein addition and measured 24 hrs post-last dose by H and E staining based histological analysis. The format is functional, organism-based. The settings on record: time 6.0 day. A digest of the protocol:
(§3)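 H&E-stained pancreas sections are scored for edema and inflammation. Groups are control, cerulein and cerulein plus inhibitor, in both the pre-induction and post-induction cerulein acute pancreatitis models in mice.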

The nature of data set [12]: AUC (infinity) in CD-1 mouse at 1 mg/kg, iv measured up to 24 hrs by LC-MS analysis. Also noted: route intravenous, dose 1 mg/kg, time <=24. The following applies: in vivo. The format is ADME, organism-based. Put shortly:
as §2

The test system of data set [13] is Mus musculus. The data set is described as follows: Protection against cerulein-induced acute pancreatitis in C57BL/6J mouse assessed as reduction in edema at 30 mg/kg administered twice per day for 5 days followed by cerulein addition and measured 24 hrs post-last dose by H and E staining based histological analysis. It counts as functional, organism-based. The settings on record: time 6.0 day. A digest of the protocol:
as §3

Data set [14] in a line: Half life in CD-1 mouse at 1 mg/kg, ip measured up to 24 hrs by LC-MS analysis. It counts as ADME, organism-based. The following applies: in vivo. Put shortly: as §2
A short description of data set [15]: Apparent volume of distribution in CD-1 mouse at 1 mg/kg, iv measured up to 24 hrs by LC-MS analysis. It counts as ADME, organism-based. The settings on record: in vivo. Put shortly:
as §2

The test system of data set [16] is Mus musculus. Briefly: Protection against cerulein-induced acute pancreatitis in C57BL/6J mouse assessed as reduction in inflammation at 30 mg/kg administered 24 hrs post-cerulein addition and measured after 24 hrs by H and E staining based histological analysis. The format is functional, organism-based. Put shortly:
as §3

Data set [17] can be described thus: Initial plasma concentration in CD-1 mouse at 1 mg/kg, iv measured up to 24 hrs by LC-MS analysis. It counts as ADME, organism-based. The settings on record: in vivo. A digest of the protocol: as §2
A short description of data set [18]: AUC (infinity) in CD-1 mouse at 1 mg/kg, ip measured up to 24 hrs by LC-MS analysis. The following applies: in vivo. It counts as ADME, organism-based. Also noted: route intraperitoneal, dose 1 mg/kg, time <=24. Put shortly: as §2
The nature of data set [19]: Clearance in CD-1 mouse at 1 mg/kg, iv measured up to 24 hrs by LC-MS analysis. The format is ADME, organism-based. The settings on record: in vivo. Put shortly: as §2
A short description of data set [20]: Acute toxicity in CD-1 mouse assessed as effect on behavior at 5 to 80 mg/kg, ip administered daily for 5 days. It counts as organism-based. The settings on record: in vivo, 120 h, dose 5-80 mg/kg, time 5 day. Put shortly: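 Mice received the compound intraperitoneally once a day for five consecutive days at 5, 10, 20 and 80 mg/kg. Acute toxicity was judged from body weight during treatment, apparent behaviour problems and the presence of petechiae.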

The test system of data set [21] is Mus musculus. The data set is described as follows: Protection against cerulein-induced acute pancreatitis in C57BL/6J mouse assessed as reduction in IL-1beta mRNA level at 30 mg/kg administered 24 hrs post-cerulein addition and measured after 24 hrs by Trisure-reagent based RT-PCR analysis. It counts as functional, organism-based. A digest of the protocol: as §1

Data set [22] is described as follows: Tmax in CD-1 mouse at 1 mg/kg, iv measured up to 24 hrs by LC-MS analysis. It counts as ADME, organism-based. The settings on record: in vivo. A digest of the protocol:
as §2

Data set [23] can be described thus: AUClast in CD-1 mouse at 1 mg/kg, ip measured up to 24 hrs by LC-MS analysis. The format is ADME, organism-based. Set-up: route intraperitoneal, dose 1 mg/kg, time <=24. The settings on record: in vivo. Put shortly:
as §2

Data set [24] in a line: Tmax in CD-1 mouse at 1 mg/kg, ip measured up to 24 hrs by LC-MS analysis. The format is ADME, organism-based. The following applies: in vivo. Put shortly:
as §2

The nature of data set [25]: AUClast in CD-1 mouse at 1 mg/kg, iv measured up to 24 hrs by LC-MS analysis. Also noted: route intravenous, dose 1 mg/kg, time <=24. It counts as ADME, organism-based. The settings on record: in vivo. A digest of the protocol: as §2

Calls of active or inactive are those of the source. The calls are words filed in the database; no cut-off is given here.

With `CC(=O)N1CCC(NC(=O)NC23CC4CC(CC(C4)O2)C3)CC1`, the Selectivity ratio (in the data set listed under Homo sapiens [1]; in the data set listed under Homo sapiens [2]; in the data set listed under Homo sapiens [3]; in the data set filed under Homo sapiens [4]; in data set [6]; in data set [7]) was above 100 each time. The apparent permeability coefficient (Papp) in [5] came to 9.45 ×10⁻⁶ cm/s.

For `CC(C)S(=O)(=O)N1CCC(NC(=O)NC23CC4CC(CC(C4)O2)C3)CC1`, the result in the data set on Mus musculus [8] was inactive. For the same compound, the values for the t1/2 in [9] and in data set [14] were 2.8 h and 3.02 h, respectively. The same compound displayed a Cmax in data set [10] of 108.33 ng/mL. The result with Mus musculus [11], in the data set with Mus musculus [13], in the data set with Mus musculus [16] and in the data set on Mus musculus [21] was Active. The AUC in data set [12] was 59.63 ng·h/mL; in data set [18], 35.2 ng·h/mL. In data set [15], the Vz amounted to 67.73 L/kg. Also, the C0 in [17] was found to be 236.23 ng/mL. This compound also showed a CL in data set [19] of 279.5 mL/min/kg. In addition, the Activity entry in [20] was “Non-Toxic”. The Tmax in data set [22] and in [24] was 9.6 min each time. Besides, the AUClast in data set [23] is 34.67 ng·h/mL; in data set [25], 59.1 ng·h/mL.

As a reminder, the Papp is a coefficient for how fast a substance crosses the barrier. One may read the Cmax as the maximum level reached in the sampled fluid or tissue. What is called AUC is the area under the concentration-time curve, a measure of exposure. A higher AUC goes with high exposure. As usually defined, the Tmax is the time from dosing to the highest level.

Source of the values: ChEMBL document CHEMBL4725350, “2-Oxaadamant-1-yl Ureas as Soluble Epoxide Hydrolase Inhibitors: In Vivo Evaluation in a Murine Model of Acute Pancreatitis” (J Med Chem, 2020).
